Measurements taken from publication PMC7408314 (Inorganic chemistry, 2020).

What was measured:
[1] = target: PSMA on PC3-PIP (PSMA+) cells (Homo sapiens, UniProt Q04609); assay: Receptor saturation binding assay on prostate cancer cells; settings: 2 h incubation
[2] = In vitro mouse serum challenge; type: in vitro ADME; settings: 37 °C, at least six half-lives of scandium-44 (24 h)
In short: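 Scandium-44-labelled complex (free chelator or its PSMA-617 conjugate, labelled at ambient temperature in 0.5 M NH₄OAc) mixed with an equal volume of mouse serum and held at 37 °C. Aliquots taken at 0.5, 4, 8 and 24 h, run on iTLC-SA in 0.4 M sodium citrate pH 4.5 beside free ⁴⁴Sc-in-serum control. Intact fraction calculated from baseline versus solvent-front peak areas.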

[3] = in vivo; settings: male, nude, mouse, tumor (PSMA+, PC3-PIP), intravenous, total radioactivity, tumor retention
[4] = tested on: PC3-PIP (PSMA+) and PC3-Flu (PSMA−) tumor-bearing nude mice; settings: 7.4 vs 74 GBq/μmol
[5] = [L] = 10 μM, [M] = 1 μM, pH = 7.4; cited from earlier work
[6] = cited from earlier work
[7] = cited from earlier work; remark: listed apart in the source
[8] = protonated tertiary amine in the pyridyl backbone; cited from earlier work
[9] = cited from earlier work; remark: listed apart in the source

Sequence of PSMA on PC3-PIP (PSMA+) cells (Q04609 whole entry): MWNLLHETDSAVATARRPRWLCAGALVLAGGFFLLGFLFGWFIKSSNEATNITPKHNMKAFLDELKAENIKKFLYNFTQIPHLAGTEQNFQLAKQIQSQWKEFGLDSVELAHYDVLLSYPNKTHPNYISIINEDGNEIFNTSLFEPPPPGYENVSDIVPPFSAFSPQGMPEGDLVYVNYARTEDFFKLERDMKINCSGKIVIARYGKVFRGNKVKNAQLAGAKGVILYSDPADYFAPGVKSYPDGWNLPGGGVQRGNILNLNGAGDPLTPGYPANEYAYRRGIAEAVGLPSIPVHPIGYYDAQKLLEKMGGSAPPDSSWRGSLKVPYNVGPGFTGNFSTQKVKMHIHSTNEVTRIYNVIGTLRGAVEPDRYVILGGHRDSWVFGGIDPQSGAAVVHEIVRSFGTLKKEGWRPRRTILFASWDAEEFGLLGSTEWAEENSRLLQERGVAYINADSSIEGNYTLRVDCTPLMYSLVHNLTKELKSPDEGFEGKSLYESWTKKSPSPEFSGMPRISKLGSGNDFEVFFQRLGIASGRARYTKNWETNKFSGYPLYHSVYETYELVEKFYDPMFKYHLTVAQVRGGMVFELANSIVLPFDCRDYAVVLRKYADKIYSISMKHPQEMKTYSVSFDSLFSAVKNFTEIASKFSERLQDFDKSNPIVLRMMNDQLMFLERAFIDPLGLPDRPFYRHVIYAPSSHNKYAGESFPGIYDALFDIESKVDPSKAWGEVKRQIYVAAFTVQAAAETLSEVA

## O=C(O)CC[C@H](NC(=O)N[C@@H](CCCCNC(=O)[C@H](Cc1ccc2ccccc2c1)NC(=O)[C@H]1CC[C@H](CNC(=O)CCCCCCOc2cc(CN(CC(=O)O)Cc3cccc(C(=O)O)n3)nc(CN(CC(=O)O)Cc3cccc(C(=O)O)n3)c2)CC1)C(=O)O)C(=O)O [H4pypa-C7-PSMA617]
[1]
  Bmax: 7.84 ± 0.37 fmol/mg

## O=C(O)CC[C@H](NC(=O)N[C@@H](CCCCNC(=O)[C@H](Cc1ccc2ccccc2c1)NC(=O)[C@H]1CC[C@H](CNC(=O)CCCCCCOc2cc(CN(CC(=O)O)Cc3cccc(C(=O)O)n3)nc(CN(CC(=O)O)Cc3cccc(C(=O)O)n3)c2)CC1)C(=O)O)C(=O)O [[^44Sc][Sc(pypa-C7-PSMA617)], metal not drawn]
[2]
  transchelation in mouse serum: < 1%
[3]; after about four half-lives of scandium-44, 7.4 GBq/μmol
  tissue uptake: 14.9 ± 1.7 %ID/g
[3]; after about four half-lives of scandium-44, 74 GBq/μmol
  tissue uptake: 20 ± 0.6 %ID/g
[4]
  effect of lower apparent molar activity on kidney accumulation: brought down the kidney accumulation by more than half

## O=C(O)CN1CCN(CC(=O)O)CCN(CC(=O)O)CCN(CC(=O)O)CC1 [DOTA, 1,4,7,10-tetraazacyclododecane-1,4,7,10-tetraacetic acid]
[5]
  pSc (pM), −log [M]free: 23.9

## O=C(O)CN(Cc1cccc(CN(CC(=O)O)Cc2cccc(C(=O)O)n2)n1)Cc1cccc(C(=O)O)n1 [H4pypa]
[6]
  complex stability pM with Lu^3+: 22.6
[7]
  complex stability pM with La^3+: 19.9
[8]
  highest pKa: 7.78
[9]
  complex stability pM with In^3+: 30.5

## CC1(N(CC(=O)O)CC(=O)O)CN(CC(=O)O)CCN(CC(=O)O)C1 [AAZTA, 6-[bis(hydroxycarbonyl-methyl)amino]-1,4-bis-(hydroxycarbonylmethyl)-6-methylperhydro-1,4-diaze-pine]
[5]
  pSc (pM), −log [M]free: 24.7
